Measurements of several laboratories.
Lines come from different studies, so protocols differ.

O=C(/C=C/c1cccnc1)NCCCCC1CCN(C(=O)c2ccccc2)CC1
kinetic solubility (PBS; 90 min; pH 7.4): 225 µM

CC(=O)Nc1cc(Nc2cc(NC3CC3)n3ncc(C#N)c3n2)ccc1N(C)[C@@H]1CCOC1
kinetic solubility (shake flask; PBS; 24 h; pH 7.4; 22 °C): 25 µg/mL

CCCCOC(=O)NS(=O)(=O)c1sc(CC(C)C)cc1-c1ccc2c(c1)CN(C(C)=O)C2
kinetic solubility (aqueous buffer; pH 7.4; 37 °C): 30 µM

O=C1CCC(N2C(=O)c3cccc(NCCCCNC(=O)c4cccc(C#Cc5cc(NC(=O)Nc6ccnc(Cl)c6)ccn5)c4)c3C2=O)C(=O)N1 (stereo not drawn)
kinetic solubility (PBS; 24 h; pH 7.4): < 1.56 µM

CC(=O)Nc1cc(Nc2cc(NC3CC3)n3ncc(C#N)c3n2)ccc1N[C@@H]1CCCOC1
kinetic solubility (shake flask; PBS; 24 h; pH 7.4; 22 °C): 2.4 µg/mL

COC(=O)CN(CCCc1ccccc1)CC(=O)N[C@@H](Cc1c[nH]cn1)c1nc(C)no1
kinetic solubility (PBS; 24 h; pH 7.4): 172 µM

CN[C@@H]1CCN(c2ccc(Nc3cc(NC4CC4)n4ncc(C#N)c4n3)cc2NC(C)=O)C1
kinetic solubility (shake flask; PBS; 24 h; pH 7.4; 22 °C): 64 µg/mL

Cc1cc(Nc2ccc(S(F)(F)(F)(F)F)cc2)n2ccnc2n1
kinetic solubility (PBS; pH 6.5): 8.9 µM

CNC(=O)[C@H](Cc1c[nH]cn1)NC(=O)CN(CC(=O)O)Cc1ccccc1
kinetic solubility (PBS; 24 h; pH 7.4): 151 µM

CCCCOC(=O)NS(=O)(=O)c1sc(CC(C)C)cc1-c1ccc2c(c1)CCN(C(C)=O)C2
kinetic solubility (aqueous buffer; pH 7.4; 37 °C): 45 µM

COC(=O)[C@H](Cc1c[nH]cn1)NC(=O)CN(CCCc1ccccc1)CC(=O)O
kinetic solubility (PBS; 24 h; pH 7.4): 199 µM

CC(=O)Nc1cc(Nc2cc(NC3CC3)n3ncc(C#N)c3n2)ccc1N(C)C1COC1
kinetic solubility (shake flask; PBS; 24 h; pH 7.4; 22 °C): 0.9 µg/mL

Cc1noc([C@H](Cc2c[nH]cn2)NC(=O)CN(CCCc2ccccc2)CC(=O)O)n1
kinetic solubility (PBS; 24 h; pH 7.4): 198 µM

CCn1cc(-c2cc(Cn3ccnc3)cc3c2OCCN([C@H](c2cc(OC)ccn2)C2CC2)C3=O)c(C(F)(F)F)n1
kinetic solubility (PBS; 1 h; pH 7.4): 74 µM

Cc1cc(Nc2ccc(C(F)(F)F)cc2)c2ccccc2n1
kinetic solubility (simulated gastric fluid; pH 2; acidic): > 330 µM

COc1ccn2c(Nc3ccccc3F)c(-c3ccncn3)nc2c1
kinetic solubility (aqueous buffer; 24 h): 163 µM

CN[C@H]1CCCN(c2ccc(Nc3cc(NC4CC4)n4ncc(C#N)c4n3)cc2NC(C)=O)C1
kinetic solubility (shake flask; PBS; 24 h; pH 7.4; 22 °C): 54 µg/mL

CCOC(=O)NS(=O)(=O)c1sc(CC(C)C)cc1-c1ccc2c(c1)CN(C(=O)OCC)C2
kinetic solubility (aqueous buffer; pH 7.4; 37 °C): 58 µM

CNC(=O)[C@H](Cc1c[nH]cn1)NC(=O)CN(CCCc1ccccc1)CC(=O)OC
kinetic solubility (PBS; 24 h; pH 7.4): 179 µM

CC(=O)Nc1cc(Nc2cc(NC3CC3)n3ncc(C#N)c3n2)ccc1N1CCNCC1
kinetic solubility (shake flask; PBS; 24 h; pH 7.4; 22 °C): 52 µg/mL

CCOC(=O)NS(=O)(=O)c1sc(CC(C)C)cc1-c1ccc2c(c1)CN(C(C)=O)C2
kinetic solubility (aqueous buffer; pH 7.4; 37 °C): 35 µM
